Most compounds without a hit are left out; they make up all but 0.72% or so of the library.
mIAP block – blocks mouse intestinal alkaline phosphatase. purified mouse IAP, CDP-Star luminescence, 30 min. inhibition, % at 10 µM. 0.2% of 330,000 active;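 active means inhibition of at least 40% at 10 µM in the primary screen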
bIAP inh – intestinal alkaline phosphatase (bovine) inhibition; 190,000 tested, under 10 active; purified bovine IAP, CDP-star luminescence, 30 min; inhibition, % at 20 µM;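 active means over 50% inhibition of intestinal alkaline phosphatase at 20 µM in the single-dose screen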
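System: purified bovine intestinal alkaline phosphatase (IAP) enzyme; Input: IAP diluted 1/65,000,000 in the well; Measured by: CDP-star luminescence signal; Compound dosing: 20 µM single dose; Incubation: 30 min reaction at room temperature.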
hIAP block – human IAP inhibition | P09923 | purified IAP, CDP-Star luminescence, 30 min | inhibition, % at 10 µM | 0.12% of 330,000 active;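 active means inhibition reaching a set limit with compound at 10 µM in the primary screen, cut at about 35% in these data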
Target sequence (P09923 whole entry, looked up): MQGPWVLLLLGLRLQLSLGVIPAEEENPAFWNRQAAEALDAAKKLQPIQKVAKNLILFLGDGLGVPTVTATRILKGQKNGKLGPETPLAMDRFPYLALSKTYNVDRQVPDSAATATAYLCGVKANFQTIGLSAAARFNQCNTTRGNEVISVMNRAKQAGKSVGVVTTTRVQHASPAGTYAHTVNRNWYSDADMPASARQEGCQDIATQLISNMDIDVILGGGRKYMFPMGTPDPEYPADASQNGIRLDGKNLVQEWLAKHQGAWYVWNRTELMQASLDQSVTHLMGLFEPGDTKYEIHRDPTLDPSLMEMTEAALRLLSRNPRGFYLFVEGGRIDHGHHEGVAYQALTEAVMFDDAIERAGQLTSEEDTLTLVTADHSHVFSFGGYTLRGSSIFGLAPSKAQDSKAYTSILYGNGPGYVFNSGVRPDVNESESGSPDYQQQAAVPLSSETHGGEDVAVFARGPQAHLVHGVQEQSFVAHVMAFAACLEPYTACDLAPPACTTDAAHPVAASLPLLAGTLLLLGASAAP
hIAP activ – increases human intestinal alkaline phosphatase activity. 0.16% of 330,000 active. purified human IAP, CDP-Star luminescence, 30 min; hits give high values; 1 = vehicle-only enzyme, 0 = enzyme-free background. activation factor at 10 µM. P09923;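 active means activation factor of the enzyme at least 2-fold when tested at 20 µM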
bIAP activator – increases bovine intestinal alkaline phosphatase activity. purified bovine IAP, CDP-star luminescence, 30 min; hits give high values; fold of DMSO-control signal, blank-subtracted. activation factor at 20 µM. 0.17% of 200,000 active. AID 1016;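 active means activation factor of 2 or more at 20 µM, a signal rise over negative controls twice the positive control's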
mIAP act – mouse IAP activation; muIAP, CDP-Star luminescence, 30 min; hits give high values; 1 = vehicle-only enzyme signal, 0 = enzyme-free wells; AID 2805; 0.24% of 330,000 active; activation factor at 10 µM;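 active means activation factor of at least 2 at 20 µM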
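also added = chemiluminescent substrate CDP-Star | test system = mouse IAP enzyme | signal = chemiluminescence readout | compound = DMSO-dissolved test compounds | incubation = 30 min at room temperature | benchmarks = DMSO wells, no-enzyme wells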
Each line names hits and unclear results; the compound was inactive in the other large screens.

CCOC(=O)Cc1csc(SCC(=O)NC2CCS(=O)(=O)C2)n1 (stereo unspecified)	none (no result: bIAP inh, bIAP activator)
COc1cccc(N2CCN(c3ccc4nnc(CCC(=O)N5CCC(C)CC5)n4n3)CC2)c1	none (no result: bIAP inh, bIAP activator)
Cc1ccc(C(C)C)c(OCCNC(=S)Nc2cccc3ccccc23)c1	mIAP act 2.3
CCOC(=O)c1ccc(NC(=S)NCCc2ccccc2F)cc1	mIAP act 2.2
O=C(NCc1cccnc1)c1cccc(S(=O)(=O)NCc2ccccc2)c1	none (no result: bIAP inh, bIAP activator)
CCOc1ccc(NC(=O)CC(c2ccccc2)c2ccc(F)cc2)cc1 (stereo unspecified)	mIAP act 2.2
C/C=C\C(=O)Nc1cccc(C2=NOC3(C2)C[C@@H](C(N)=O)N(C(=O)c2ccccc2)C3)c1 (stereo partly specified)	mIAP block 43.5 (no result: bIAP inh, bIAP activator)
Cc1ccc(/C=C2\SC(=S)N(C3CCS(=O)(=O)C3)C2=O)o1 (stereo unspecified)	none
COc1ccc(C(C(=O)NC2CCCC2)N(Cc2ccc(C)cc2)C(=O)c2ccn[nH]2)cc1OC (stereo unspecified)	bIAP activator 2.7
FC(F)(F)c1cccc(NC(=S)NC2CCCC2)c1	mIAP act 2.61
CCCN1C2CCCC1CC(NC(=S)Nc1cccc(C)c1)C2 (stereo unspecified)	none
O=C1NC(=S)S/C1=C\c1coc2ccc(O)cc2c1=O	mIAP block 46 (no result: bIAP inh, bIAP activator)
COCCn1nnnc1C(c1cc2cc(C)ccc2[nH]c1=O)N1CCc2ccccc21 (stereo unspecified)	none
COC(=O)c1sccc1NC(=O)Nc1cccc([N+](=O)[O-])c1	mIAP block 66 (no result: bIAP inh, bIAP activator)
COc1ccc(NC(=O)CN(c2cc(C)cc(C)c2)S(=O)(=O)c2c(C)noc2C)cc1	none
O=C1/C(=C\c2cccc(O)c2)SC(=S)N1Cc1ccccc1	none (no result: bIAP inh, bIAP activator)
O=C(C1CCCO1)N1CCN(C(=S)Nc2ccc(Cl)cc2)CC1 (stereo unspecified)	bIAP activator 2.4
COc1ccc(CNC(=O)C(C)n2ccc3cc(S(=O)(=O)N4CCCCCC4)ccc32)cc1 (stereo unspecified)	mIAP act 2.1 (no result: bIAP inh, bIAP activator)
COc1cccc(NC(=O)Nc2cc(C)ccc2OC)c1	none
CCO[C@@H]1OC(C(N)=O)=C[C@H](C2CCCCC2)[C@H]1CCCO	mIAP block 45.0 (no result: bIAP inh, bIAP activator)
C=CCN=C(NC#N)SCCc1ccccc1	none
FC(F)Sc1ccc(NC(=S)NC2CCCC2)cc1	mIAP act 2.6
COc1cccc(CNC(=O)Cc2ccc(OC)c(S(=O)(=O)N3CCOCC3)c2)c1	none (no result: bIAP inh, bIAP activator)
Cc1c(Cl)cccc1NC(=O)CCC(=O)N/N=C/c1ccc[nH]1	mIAP block 51
Cc1cccc(OCC(=O)Nc2ncn[nH]2)c1C	hIAP activ 2 (no result: bIAP inh, bIAP activator)
O=C(COc1ccc(-n2cnnn2)cc1)NC(=O)NCc1ccccc1	none
CC(=O)c1ccc(OCc2ccc(Oc3c(Cl)cccc3[N+](=O)[O-])cc2)cc1	hIAP activ 3
O=C(CSc1nnc(CCc2nc3ccccc3[nH]2)n1-c1ccccc1)NCc1ccccc1	none
COc1ccc(C2Nc3ccccc3C(=O)N2O)cc1CN1CCOCC1 (stereo unspecified)	bIAP activator 2
O=C(NCc1ccncc1)C(=O)NCC1OCCN1S(=O)(=O)c1ccc(F)cc1 (stereo unspecified)	none (no result: bIAP inh, bIAP activator)
O=c1c2ccccc2nc(N/N=C/c2ccc(O)cc2)n1O	none
Cc1ccccc1-c1nnc(NC(=O)c2cc3ccccc3oc2=O)s1	none (no result: mIAP block, hIAP block, hIAP activ, mIAP act)
Cc1ccc(C(C)C)c(OCCNCc2ccccc2)c1	none (no result: bIAP inh, bIAP activator)
COc1cccc(CNC(=O)CSCc2cnn(-c3ccccc3)c2-n2cccc2)c1OC	bIAP activator 2.3
C[n+]1ccn(CC(=O)c2ccc(Br)cc2)c1	none
COc1ccc(-c2nc(-c3ccccn3)no2)cc1	none
CNC(=O)CSc1cnc2ccccc2n1	none
Cc1c(Cl)cccc1NC(=O)C1COc2ccccc2O1 (stereo unspecified)	none (no result: bIAP inh, bIAP activator)
Cc1ccc(NC(=O)N/C=C/c2ccc(Cl)cc2)cc1	mIAP act 2.3 (no result: bIAP inh)
Cn1c(N)c(C(=O)COC(=O)C2CC(=O)N(Cc3ccccc3)C2)c(=O)n(C)c1=O (stereo unspecified)	none
CCOC(=O)c1ccc(NC(=O)NC2CC3CCC(C2)N3Cc2nnnn2Cc2ccco2)cc1 (stereo unspecified)	mIAP act 2.2
CC(C)(C)c1cc(NS(=O)(=O)c2cccs2)no1	none (no result: bIAP inh, bIAP activator)
O=C1C2CCCN2C(=O)N1CCN1CCN(CCO)CC1 (stereo unspecified)	bIAP activator 2.7
CCOc1ccc2nc(NCCNC(=O)Nc3cccc(C)c3)c(C#N)cc2c1	mIAP act 2.2
COc1ccc2[nH]c3c(NCc4ccco4)ncnc3c2c1	none
S=C(Nc1ccc(Cl)c(Cl)c1)NC1CCN(Cc2ccccc2)CC1	mIAP act 2.15
COc1ccc([C@H]2CC(=O)C=C(/C=C/c3ccc(C(F)(F)F)cc3)C2)cc1	none (no result: bIAP inh, bIAP activator)
N#Cc1cccc(NC(=O)Cn2cnc(S(=O)(=O)N3CCOCC3)c2)c1	none (no result: bIAP inh, bIAP activator)
O=C(Oc1c(Br)cc([N+](=O)[O-])cc1Br)c1cccnc1	hIAP activ 2.3
C[C@H]1CN([C@@H](C)CO)C(=O)c2cc(NC(=O)NC3CCCCC3)ccc2O[C@H]1CN(C)C(=O)Nc1ccc(C(F)(F)F)cc1	mIAP act 2 (no result: bIAP inh, bIAP activator)
N#Cc1ccc(COn2nnc3ccccc32)cc1	none
CC(=O)NNC(=S)Nc1cc(S(=O)(=O)N(C)C)ccc1C	none
C=C1CCN([C@@H](CC(C)C)C(=O)NCc2ccc(Cl)cc2)S(=O)(=O)c2ccccc21	mIAP block 46 (no result: bIAP inh, bIAP activator)
FC(F)(F)c1cccc(NC(=S)NCC2COc3ccccc3O2)c1 (stereo unspecified)	mIAP act 3.58
CCCC(=O)OCCNc1cc(Sc2nc3ccccc3[nH]2)c2nonc2c1[N+](=O)[O-]	bIAP activator 3.5
COc1ccc(Cc2nc3ccc(C(=O)NCc4ncc(C)[nH]4)cc3o2)cc1OC	mIAP block 50 (no result: bIAP inh, bIAP activator)
COc1ccccc1NS(=O)(=O)c1cc([N+](=O)[O-])ccc1N/N=C/c1c[nH]c2ccccc12	none
CC(C)OC(=O)/C(C#N)=C/c1ccc(-c2ccc(SC(F)F)cc2)o1	none
O=C(CCNS(=O)(=O)c1ccccc1)NNC(=O)c1csc(N2CCOCC2)n1	none (no result: bIAP inh, bIAP activator)
N#C/C(=C\c1ccccc1Cl)C(=O)NC(=O)Oc1ccccc1	none
COc1ccccc1NC(=S)NC1CCCCCCCCCCC1	mIAP act 2.3 (no result: bIAP inh, bIAP activator)
CCOC(=O)c1sc(N=NC2=C(O)CCCC2=O)c(C(=O)OCC)c1C	mIAP block 40
CC(=O)N1CCOc2ccc(S(=O)(=O)N3CCC(C(=O)Nc4ccc(C)cc4)CC3)cc21	none (no result: bIAP inh, bIAP activator)
Cc1cc(C(=O)C(=O)O)c(C)n1-c1ccc(Cl)c(Cl)c1	bIAP activator 2.5

High-throughput results: PubChem, Sanford-Burnham Center for Chemical Genomics
